Experimental data taken from ChEMBL document CHEMBL4613298, “GPBAR1 Activation by C6-Substituted Hyodeoxycholane Analogues Protect against Colitis” (ACS Med Chem Lett, 2020).
The source made the active and inactive calls. No cut-off for these calls is given here.

Assays:
[1] = biological target: T1, Bile acid receptor (Homo sapiens) (UniProt Q96RI1); experiment: Transactivation of FXR (unknown origin) expressed in HepG2 cells co-expressing pSG5RXR/pGL4.70 assessed as maximum receptor activation at 10 uM after 18 hrs by IR1 driven dual renilla-luciferase reporter gene assay relative to relative to CDCA; assay type: cell-based
T1 sequence (whole entry): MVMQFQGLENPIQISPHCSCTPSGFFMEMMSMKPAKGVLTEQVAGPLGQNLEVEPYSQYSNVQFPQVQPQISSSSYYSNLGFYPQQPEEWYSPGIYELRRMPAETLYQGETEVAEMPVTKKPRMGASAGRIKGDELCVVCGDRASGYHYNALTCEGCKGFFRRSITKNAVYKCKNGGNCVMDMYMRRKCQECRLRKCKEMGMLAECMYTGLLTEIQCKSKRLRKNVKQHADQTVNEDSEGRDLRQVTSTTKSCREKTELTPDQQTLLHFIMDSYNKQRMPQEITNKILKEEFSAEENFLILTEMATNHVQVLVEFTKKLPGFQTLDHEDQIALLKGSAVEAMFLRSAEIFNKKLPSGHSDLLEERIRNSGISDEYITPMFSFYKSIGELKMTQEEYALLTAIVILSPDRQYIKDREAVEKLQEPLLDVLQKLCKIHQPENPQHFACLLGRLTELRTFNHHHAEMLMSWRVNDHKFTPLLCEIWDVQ
Procedure, shortened: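 FXR reporter assay in HepG2 cells transfected with FXR and an IR1-driven luciferase reporter, compound at 10 μM. Efficacy is maximal IR1 transactivation relative to CDCA (10 μM). One experiment, triplicate.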

[2] = biological target: T2, G-protein coupled bile acid receptor 1 (Homo sapiens) (UniProt Q8TDU6); experiment: Agonist activity at GPBAR1 receptor in human THP1 cells assessed as reduction in LPS-induced IL-1beta expression at 10 uM after 18 hrs by RT-PCR analysis; assay type: cell-based; conditions: THP-1
T2 sequence (whole entry): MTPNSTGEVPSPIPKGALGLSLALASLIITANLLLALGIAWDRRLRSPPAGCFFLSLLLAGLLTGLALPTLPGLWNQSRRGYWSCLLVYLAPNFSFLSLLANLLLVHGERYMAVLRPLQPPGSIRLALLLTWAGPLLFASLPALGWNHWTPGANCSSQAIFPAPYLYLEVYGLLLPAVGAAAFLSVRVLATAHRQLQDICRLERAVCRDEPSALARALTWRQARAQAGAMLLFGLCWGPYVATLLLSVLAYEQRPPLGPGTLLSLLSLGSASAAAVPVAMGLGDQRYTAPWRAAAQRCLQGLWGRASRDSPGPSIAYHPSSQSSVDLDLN
Procedure, shortened: (§1)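 THP1 monocytic/macrophage cells primed with LPS, then coincubated with or without test agent at 10 μM; expression of cytokine genes (IL-1β, IL-6, TNF-α, IL-10) measured.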

[3] = biological target: T2, G-protein coupled bile acid receptor 1 (Homo sapiens); experiment: Transactivation of human GPBAR1 receptor expressed in HEK293T cells assessed as maximum receptor activation at 10 uM after 18 hrs by cAMP response element driven renilla-luciferase dual reporter gene assay relative to TLCA; assay type: functional, cell-based; conditions: HEK-293T
Procedure, shortened: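 HEK-293T cells transfected with GPBAR1 and a CRE-driven luciferase reporter, exposed to compound at 10 μM. Efficacy is maximal CRE transactivation as percent of that caused by TLCA (10 μM). One experiment, triplicate.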

[4] = biological target: T2, G-protein coupled bile acid receptor 1 (Homo sapiens); experiment: Agonist activity at GPBAR1 receptor in human THP1 cells assessed as reduction in LPS-induced IL-6 expression at 10 uM after 18 hrs by RT-PCR analysis; assay type: cell-based; conditions: THP-1; procedure, shortened: as §1
[5] = Aqueous solubility of compound in pH 7.4 PBS/MeOH at 10 mM after 24 hrs by LC-MS analysis; assay type: physicochemical; conditions: buffer, pH 7.4, 24 h, 10000 µM
[6] = organism: Homo sapiens; experiment: Selectivity index, ratio of transactivation of human GPBAR1 receptor expressed in HEK293T cells assessed as maximum receptor activation at 10 uM to transactivation of human FXR (unknown origin) expressed in HepG2 cells co-expressing pSG5RXR/pGL4.70 assessed as maximum receptor activation at 10 uM; assay type: cell-based
Procedure, shortened: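 Ratio of percent activity at GPBAR1 (HEK-293T, CRE-luciferase, 10 μM, vs TLCA 10 μM) to percent activity at FXR (HepG2, IR1-luciferase, 10 μM, vs CDCA 10 μM). Both taken from the same triplicate experiment.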

[7] = biological target: T2, G-protein coupled bile acid receptor 1 (Homo sapiens); experiment: Transactivation of human GPBAR1 receptor expressed in HEK293T cells at 10 to 50 uM after 18 hrs by cAMP response element driven renilla-luciferase dual reporter gene assay; assay type: functional, cell-based; conditions: HEK-293T
[8] = biological target: T1, Bile acid receptor (Homo sapiens); experiment: Agonist activity at GST-tagged FXR-LBD (unknown origin) assessed as biotinylated SRC-1 recruitment at 10 uM after 30 mins by Alpha Screen assay
[9] = biological target: T2, G-protein coupled bile acid receptor 1 (Homo sapiens); experiment: Agonist activity at GPBAR1 receptor in human THP1 cells assessed as reduction in LPS-induced TNFalpha expression at 10 uM after 18 hrs by RT-PCR analysis; assay type: cell-based; conditions: THP-1; procedure, shortened: as §1
[10] = biological target: T3, G-protein coupled bile acid receptor 1 (Homo sapiens, UniProt Q8TDU6); experiment: Agonist activity at human GPBAR1 receptor expressed in HEK293T cells after 18 hrs by cAMP response element driven renilla-luciferase dual reporter gene assay; assay type: functional, cell-based, HEK-293T
T3 sequence (Q8TDU6 whole entry): T2 sequence (whole entry)
Procedure, shortened: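 GPBAR1 transactivation in transfected HEK-293T cells carrying a CRE-luciferase reporter; potency expressed as EC50. Data from one experiment run in triplicate.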

| max activation [1] [%] | max activation [3] [%] | EC50 [10] [nM] | Structure (SMILES) | Activity [2] | Activity [4] | solubility [5] | Selectivity Index [6] | Activity [7] | Activity [8] | Activity [9] |
| --- | --- | --- | --- | --- | --- | --- | --- | --- | --- | --- |
| – | – | – | C[C@H](CC#N)[C@H]1CC[C@H]2[C@@H]3C[C@@](C)(O)[C@H]4C[C@H](O)CC[C@]4(C)[C@H]3CC[C@]12C | – | – | – | – | inactive | inactive | – |
| 4.3 | 22.2 | – | CC(C)[C@]1(O)C[C@@H]2[C@H](CC[C@]3(C)[C@@H]([C@H](C)CC#N)CC[C@@H]23)[C@@]2(C)CC[C@@H](O)C[C@H]21 | – | – | – | 5.16 | – | – | – |
| – | – | – | C=CC[C@@]1(O)C[C@@H]2[C@H](CC[C@]3(C)[C@@H]([C@H](C)CC#N)CC[C@@H]23)[C@@]2(C)CC[C@@H](O)C[C@H]12 | – | – | – | – | inactive | inactive | – |
| 4.4 | 8.3 | – | C[C@H](CC#N)[C@H]1CC[C@H]2[C@@H]3C[C@](O)(Cc4ccccc4)[C@@H]4C[C@H](O)CC[C@]4(C)[C@H]3CC[C@]12C | – | – | – | 1.88 | – | – | – |
| 3.5 | 119 | 2650 | C[C@H](CC#N)[C@H]1CC[C@H]2[C@@H]3C[C@H](O)[C@@H]4C[C@H](O)CC[C@]4(C)[C@H]3CC[C@]12C | – | – | – | 33.9 | – | – | – |
| 3.1 | 67.1 | – | CCC[C@]1(O)C[C@H]2[C@@H]3CC[C@H]([C@H](C)CC#N)[C@@]3(C)CC[C@@H]2[C@@]2(C)CC[C@@H](O)C[C@@H]12 | – | – | – | 21.6 | – | – | – |
| 18.2 | 38.8 | – | C[C@H](CC#N)[C@H]1CC[C@H]2[C@@H]3C[C@@](O)(c4ccccc4)[C@@H]4C[C@H](O)CC[C@]4(C)[C@H]3CC[C@]12C | – | – | – | 2.13 | – | – | – |
| – | – | – | CC[C@@]1(O)C[C@@H]2[C@H](CC[C@]3(C)[C@@H]([C@H](C)CC#N)CC[C@@H]23)[C@@]2(C)CC[C@@H](O)C[C@H]12 | – | – | – | – | inactive | inactive | – |
| 2.2 | 62.5 | – | C=C[C@]1(O)C[C@@H]2[C@H](CC[C@]3(C)[C@@H]([C@H](C)CC#N)CC[C@@H]23)[C@@]2(C)CC[C@@H](O)C[C@H]21 | – | – | – | 28.4 | – | – | – |
| – | – | – | CCC[C@@]1(O)C[C@@H]2[C@H](CC[C@]3(C)[C@@H]([C@H](C)CC#N)CC[C@@H]23)[C@@]2(C)CC[C@@H](O)C[C@H]12 | – | – | – | – | inactive | inactive | – |
| 4.1 | 62.5 | 100 | C=CC[C@@]1(O)C[C@H]2[C@@H]3CC[C@H]([C@H](C)CC#N)[C@@]3(C)CC[C@@H]2[C@@]2(C)CC[C@@H](O)C[C@@H]12 | – | – | – | 15.2 | – | – | – |

| Structure (SMILES) | max activation [1] [%] | max activation [3] [%] | EC50 [10] [nM] | Activity [2] | Activity [4] | solubility [5] | Selectivity Index [6] | Activity [7] | Activity [8] | Activity [9] |
| --- | --- | --- | --- | --- | --- | --- | --- | --- | --- | --- |
| C=CCCC[C@]1(O)C[C@H]2[C@@H]3CC[C@H]([C@H](C)CC#N)[C@@]3(C)CC[C@@H]2[C@@]2(C)CC[C@@H](O)C[C@@H]12 | 1.6 | 90.1 | – | Active | Active | Soluble | 56.3 | – | – | – |
| CC[C@@]1(O)C[C@H]2[C@@H]3CC[C@H]([C@H](C)CC#N)[C@@]3(C)CC[C@@H]2[C@@]2(C)CC[C@@H](O)C[C@@H]12 | 6.6 | 65.9 | – | Active | Active | Soluble | 9.9 | – | – | Active |
| C[C@H](CC#N)[C@H]1CC[C@H]2[C@@H]3C[C@@](C)(O)[C@@H]4C[C@H](O)CC[C@]4(C)[C@H]3CC[C@]12C | 5.5 | 83.4 | – | Active | Active | Soluble | 15.1 | – | – | – |
| C[C@H](CC#N)[C@H]1CC[C@H]2[C@@H]3C[C@](C)(O)[C@@H]4C[C@H](O)CC[C@]4(C)[C@H]3CC[C@]12C | 6.4 | 95.4 | – | Active | Active | Soluble | 14.9 | – | – | Active |
